# Results taken from ChEMBL document CHEMBL1811853, “Design and evaluation of 3-aminopyrazolopyridinone kinase inhibitors inspired by the natural product indirubin” (Bioorg Med Chem, 2011).
# How the values were obtained:
# [1] = biological target: Tyrosine-protein kinase Fyn (Homo sapiens, UniProt P06241); test: Inhibition of FYN at 30 uM by microfluidic mobility shift assay
# Procedure, shortened: (§1)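 Single-concentration screen, singlicate, 30 uM final (diluted from 1 mM DMSO solutions), fluorescently tagged peptide substrate appropriate to each kinase, ATP at apparent Km for each protein. Phosphorylated and unphosphorylated peptides separated electrophoretically; conversion is the phosphorylated peak area over the sum of both peaks. No-inhibitor and no-ATP controls; H89 reference on each plate.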
# [2] = biological target: Mitogen-activated protein kinase 3 (Homo sapiens) (UniProt P27361); test: Inhibition of ERK1 at 30 uM by microfluidic mobility shift assay; procedure, shortened: as §1
# [3] = biological target: Tyrosine-protein kinase Lyn (Homo sapiens, UniProt P07948); test: Inhibition of LYN at 30 uM by microfluidic mobility shift assay; procedure, shortened: as §1
# [4] = biological target: Glycogen synthase kinase-3 beta (Homo sapiens) (UniProt P49841); test: Inhibition of GSK3B at 30 uM by microfluidic mobility shift assay; procedure, shortened: as §1
# [5] = biological target: T1, Serine/threonine-protein kinase Chk1 (Homo sapiens) (UniProt O14757); test: Inhibition of CHK1 at 30 uM by microfluidic mobility shift assay; procedure, shortened: as §1
# T1 sequence (whole entry): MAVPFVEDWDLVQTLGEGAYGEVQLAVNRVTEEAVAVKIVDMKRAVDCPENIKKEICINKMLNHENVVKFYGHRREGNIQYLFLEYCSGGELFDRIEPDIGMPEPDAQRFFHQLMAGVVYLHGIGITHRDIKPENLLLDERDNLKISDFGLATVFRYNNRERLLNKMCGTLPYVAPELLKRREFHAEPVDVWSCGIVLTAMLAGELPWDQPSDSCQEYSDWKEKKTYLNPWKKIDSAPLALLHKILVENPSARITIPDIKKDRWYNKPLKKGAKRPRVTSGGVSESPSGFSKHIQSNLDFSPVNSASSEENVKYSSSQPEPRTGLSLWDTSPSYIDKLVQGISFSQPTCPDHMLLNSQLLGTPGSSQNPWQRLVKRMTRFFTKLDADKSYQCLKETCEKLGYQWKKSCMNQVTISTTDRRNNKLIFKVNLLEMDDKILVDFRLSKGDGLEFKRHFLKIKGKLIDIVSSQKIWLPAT
# [6] = biological target: Serine/threonine-protein kinase Chk2 (Homo sapiens, UniProt O96017); test: Inhibition of CHK2 at 30 uM by microfluidic mobility shift assay; procedure, shortened: as §1
# [7] = biological target: Mitogen-activated protein kinase 1 (Homo sapiens) (UniProt P28482); test: Inhibition of ERK2 at 30 uM by microfluidic mobility shift assay; procedure, shortened: as §1
# [8] = Inhibition of PKA at 30 uM by microfluidic mobility shift assay; procedure, shortened: as §1
# [9] = biological target: Ribosomal protein S6 kinase alpha-1 (Homo sapiens) (UniProt Q15418); test: Inhibition of RSK1 at 30 uM by microfluidic mobility shift assay; procedure, shortened: as §1
# [10] = biological target: Mitogen-activated protein kinase 14 (Homo sapiens, UniProt Q16539); test: Inhibition of p38alpha at 30 uM by microfluidic mobility shift assay; procedure, shortened: as §1
# [11] = biological target: RAC-beta serine/threonine-protein kinase (Homo sapiens) (UniProt P31751); test: Inhibition of AKT2 at 30 uM by microfluidic mobility shift assay; procedure, shortened: as §1
# [12] = biological target: Tyrosine-protein kinase Lck (Homo sapiens, UniProt P06239); test: Inhibition of LCK at 30 uM by microfluidic mobility shift assay; procedure, shortened: as §1
# [13] = biological target: T2, Aurora kinase A (Homo sapiens) (UniProt O14965); test: Inhibition of AurA at 30 uM by microfluidic mobility shift assay; procedure, shortened: as §1
# T2 sequence (whole entry): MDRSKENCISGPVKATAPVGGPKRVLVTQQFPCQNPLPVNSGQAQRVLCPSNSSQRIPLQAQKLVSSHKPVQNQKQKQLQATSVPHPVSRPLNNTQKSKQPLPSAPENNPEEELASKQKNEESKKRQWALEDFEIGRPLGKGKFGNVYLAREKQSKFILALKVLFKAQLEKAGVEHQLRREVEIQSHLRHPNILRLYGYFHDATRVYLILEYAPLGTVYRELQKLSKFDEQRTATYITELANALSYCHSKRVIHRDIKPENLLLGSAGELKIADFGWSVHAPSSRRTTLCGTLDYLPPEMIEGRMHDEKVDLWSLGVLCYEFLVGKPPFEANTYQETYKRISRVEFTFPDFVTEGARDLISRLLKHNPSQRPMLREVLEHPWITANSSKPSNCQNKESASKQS
# [14] = biological target: MAP kinase-activated protein kinase 2 (Homo sapiens, UniProt P49137); test: Inhibition of MAPKAPK2 at 30 uM by microfluidic mobility shift assay; procedure, shortened: as §1
# [15] = biological target: RAC-alpha serine/threonine-protein kinase (Homo sapiens) (UniProt P31749); test: Inhibition of AKT1 at 30 uM by microfluidic mobility shift assay; procedure, shortened: as §1
# [16] = biological target: T3, Serine/threonine-protein kinase D2 (Homo sapiens) (UniProt Q9BZL6); test: Inhibition of PKD2 at 30 uM by microfluidic mobility shift assay; procedure, shortened: as §1
# T3 sequence (whole entry): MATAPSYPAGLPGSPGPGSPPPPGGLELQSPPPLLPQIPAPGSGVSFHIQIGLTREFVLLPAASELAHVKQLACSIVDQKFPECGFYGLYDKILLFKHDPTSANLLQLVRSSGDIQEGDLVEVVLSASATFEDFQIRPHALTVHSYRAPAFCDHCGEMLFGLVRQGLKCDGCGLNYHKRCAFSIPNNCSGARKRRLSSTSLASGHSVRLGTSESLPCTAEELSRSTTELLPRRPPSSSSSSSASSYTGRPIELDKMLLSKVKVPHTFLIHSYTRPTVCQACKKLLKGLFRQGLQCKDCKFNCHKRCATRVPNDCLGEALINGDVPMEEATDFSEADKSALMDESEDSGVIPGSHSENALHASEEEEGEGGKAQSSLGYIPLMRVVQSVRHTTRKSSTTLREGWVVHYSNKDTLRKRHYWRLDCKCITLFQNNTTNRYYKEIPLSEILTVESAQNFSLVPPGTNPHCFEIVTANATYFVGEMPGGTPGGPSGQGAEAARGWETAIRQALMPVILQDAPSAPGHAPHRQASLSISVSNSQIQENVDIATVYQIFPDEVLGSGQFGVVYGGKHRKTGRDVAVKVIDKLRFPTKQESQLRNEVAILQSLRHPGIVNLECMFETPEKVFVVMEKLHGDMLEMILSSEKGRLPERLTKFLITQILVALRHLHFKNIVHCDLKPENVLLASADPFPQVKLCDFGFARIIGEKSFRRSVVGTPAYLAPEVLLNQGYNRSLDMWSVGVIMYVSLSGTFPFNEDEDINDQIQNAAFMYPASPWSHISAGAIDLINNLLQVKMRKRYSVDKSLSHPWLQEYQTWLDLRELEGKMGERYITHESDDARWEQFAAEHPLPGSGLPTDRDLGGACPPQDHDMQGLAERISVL
# Sequence of Serine/threonine-protein kinase Chk2 (O96017 whole entry): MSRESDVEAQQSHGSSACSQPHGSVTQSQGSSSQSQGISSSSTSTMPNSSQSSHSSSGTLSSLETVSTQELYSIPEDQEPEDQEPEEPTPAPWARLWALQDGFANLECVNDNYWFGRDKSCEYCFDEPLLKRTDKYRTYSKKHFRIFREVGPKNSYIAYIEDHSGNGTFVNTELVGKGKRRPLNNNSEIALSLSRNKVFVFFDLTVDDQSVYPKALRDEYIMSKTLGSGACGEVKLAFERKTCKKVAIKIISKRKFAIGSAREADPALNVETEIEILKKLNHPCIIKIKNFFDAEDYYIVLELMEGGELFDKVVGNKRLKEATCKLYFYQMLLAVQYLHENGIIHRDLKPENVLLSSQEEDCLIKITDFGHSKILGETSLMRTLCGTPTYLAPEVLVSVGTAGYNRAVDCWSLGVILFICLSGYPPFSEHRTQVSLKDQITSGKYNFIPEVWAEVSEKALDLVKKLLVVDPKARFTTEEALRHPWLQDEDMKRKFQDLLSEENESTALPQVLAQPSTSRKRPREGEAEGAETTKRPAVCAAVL
# Sequence of Glycogen synthase kinase-3 beta (Homo sapiens) (P49841 whole entry, looked up): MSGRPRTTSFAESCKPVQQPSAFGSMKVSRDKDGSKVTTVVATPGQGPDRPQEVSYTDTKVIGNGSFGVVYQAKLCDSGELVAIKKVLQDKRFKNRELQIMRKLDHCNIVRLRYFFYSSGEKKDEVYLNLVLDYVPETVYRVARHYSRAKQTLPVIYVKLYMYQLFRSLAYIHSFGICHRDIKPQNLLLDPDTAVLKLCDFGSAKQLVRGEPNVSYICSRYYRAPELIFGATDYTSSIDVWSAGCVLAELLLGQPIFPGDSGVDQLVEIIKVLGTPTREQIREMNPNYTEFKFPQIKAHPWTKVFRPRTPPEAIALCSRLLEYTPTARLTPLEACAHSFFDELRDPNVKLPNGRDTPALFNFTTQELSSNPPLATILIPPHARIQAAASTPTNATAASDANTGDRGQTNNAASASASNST
# Sequence of Tyrosine-protein kinase Lyn (P07948 2-512 limits assumed): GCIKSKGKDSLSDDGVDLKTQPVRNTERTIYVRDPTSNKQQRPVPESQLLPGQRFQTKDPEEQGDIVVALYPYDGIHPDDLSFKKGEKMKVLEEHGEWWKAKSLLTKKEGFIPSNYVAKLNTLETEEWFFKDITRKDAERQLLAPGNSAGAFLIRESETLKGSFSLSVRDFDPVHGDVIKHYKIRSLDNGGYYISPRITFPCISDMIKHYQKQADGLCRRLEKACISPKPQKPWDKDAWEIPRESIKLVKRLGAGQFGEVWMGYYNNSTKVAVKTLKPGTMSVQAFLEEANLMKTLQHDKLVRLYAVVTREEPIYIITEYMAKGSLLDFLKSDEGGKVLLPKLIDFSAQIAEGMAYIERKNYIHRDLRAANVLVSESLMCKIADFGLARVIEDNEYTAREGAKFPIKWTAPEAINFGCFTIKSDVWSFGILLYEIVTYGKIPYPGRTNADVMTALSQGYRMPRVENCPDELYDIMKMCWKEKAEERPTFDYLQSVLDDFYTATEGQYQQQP
# Sequence of Tyrosine-protein kinase Fyn (P06241 2-537 limits assumed): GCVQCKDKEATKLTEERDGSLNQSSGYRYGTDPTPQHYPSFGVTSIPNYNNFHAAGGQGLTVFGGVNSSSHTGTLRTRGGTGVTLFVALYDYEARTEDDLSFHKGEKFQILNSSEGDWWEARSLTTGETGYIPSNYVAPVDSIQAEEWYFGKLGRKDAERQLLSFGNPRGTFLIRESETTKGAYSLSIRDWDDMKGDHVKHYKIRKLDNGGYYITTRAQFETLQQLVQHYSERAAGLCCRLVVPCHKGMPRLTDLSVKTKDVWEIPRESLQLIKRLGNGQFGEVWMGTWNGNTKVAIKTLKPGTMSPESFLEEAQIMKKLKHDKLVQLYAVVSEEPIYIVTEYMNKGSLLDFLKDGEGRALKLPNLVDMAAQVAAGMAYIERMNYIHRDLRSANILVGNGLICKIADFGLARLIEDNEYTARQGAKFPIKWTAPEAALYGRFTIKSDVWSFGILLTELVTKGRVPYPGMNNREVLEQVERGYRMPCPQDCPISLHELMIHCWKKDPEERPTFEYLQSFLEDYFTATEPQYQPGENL
# Sequence of Mitogen-activated protein kinase 3 (Homo sapiens) (P27361 whole entry): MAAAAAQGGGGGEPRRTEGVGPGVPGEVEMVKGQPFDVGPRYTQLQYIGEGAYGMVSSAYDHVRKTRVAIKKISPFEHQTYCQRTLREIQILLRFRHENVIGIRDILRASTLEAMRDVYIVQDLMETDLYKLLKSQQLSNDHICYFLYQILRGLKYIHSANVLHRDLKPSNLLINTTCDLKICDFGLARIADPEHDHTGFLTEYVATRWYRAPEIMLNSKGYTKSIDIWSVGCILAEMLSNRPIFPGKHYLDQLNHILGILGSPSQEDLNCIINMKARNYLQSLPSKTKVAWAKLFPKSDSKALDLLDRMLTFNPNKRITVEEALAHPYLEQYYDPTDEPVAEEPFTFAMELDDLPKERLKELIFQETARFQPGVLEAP
# Sequence of Ribosomal protein S6 kinase alpha-1 (Homo sapiens) (Q15418 whole entry): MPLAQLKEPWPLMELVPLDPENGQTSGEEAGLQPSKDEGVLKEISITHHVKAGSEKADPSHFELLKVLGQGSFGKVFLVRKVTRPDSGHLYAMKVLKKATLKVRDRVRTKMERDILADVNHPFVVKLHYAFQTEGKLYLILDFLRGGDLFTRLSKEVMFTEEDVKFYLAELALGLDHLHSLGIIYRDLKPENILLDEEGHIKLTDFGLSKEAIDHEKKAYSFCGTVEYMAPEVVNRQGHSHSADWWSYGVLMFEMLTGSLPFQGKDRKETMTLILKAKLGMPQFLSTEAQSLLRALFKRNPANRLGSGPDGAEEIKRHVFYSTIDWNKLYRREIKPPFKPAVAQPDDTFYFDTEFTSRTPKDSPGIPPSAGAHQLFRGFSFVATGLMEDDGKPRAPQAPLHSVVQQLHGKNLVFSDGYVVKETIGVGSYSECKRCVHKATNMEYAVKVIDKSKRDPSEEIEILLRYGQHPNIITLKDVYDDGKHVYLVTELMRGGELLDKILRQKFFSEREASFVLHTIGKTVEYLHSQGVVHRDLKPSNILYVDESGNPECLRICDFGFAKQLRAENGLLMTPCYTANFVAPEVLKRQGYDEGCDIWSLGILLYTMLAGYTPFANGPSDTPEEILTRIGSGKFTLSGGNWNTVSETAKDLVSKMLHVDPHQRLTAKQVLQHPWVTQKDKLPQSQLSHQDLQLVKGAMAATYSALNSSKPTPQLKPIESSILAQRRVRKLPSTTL
# Sequence of Tyrosine-protein kinase Lck (P06239 2-509 limits assumed): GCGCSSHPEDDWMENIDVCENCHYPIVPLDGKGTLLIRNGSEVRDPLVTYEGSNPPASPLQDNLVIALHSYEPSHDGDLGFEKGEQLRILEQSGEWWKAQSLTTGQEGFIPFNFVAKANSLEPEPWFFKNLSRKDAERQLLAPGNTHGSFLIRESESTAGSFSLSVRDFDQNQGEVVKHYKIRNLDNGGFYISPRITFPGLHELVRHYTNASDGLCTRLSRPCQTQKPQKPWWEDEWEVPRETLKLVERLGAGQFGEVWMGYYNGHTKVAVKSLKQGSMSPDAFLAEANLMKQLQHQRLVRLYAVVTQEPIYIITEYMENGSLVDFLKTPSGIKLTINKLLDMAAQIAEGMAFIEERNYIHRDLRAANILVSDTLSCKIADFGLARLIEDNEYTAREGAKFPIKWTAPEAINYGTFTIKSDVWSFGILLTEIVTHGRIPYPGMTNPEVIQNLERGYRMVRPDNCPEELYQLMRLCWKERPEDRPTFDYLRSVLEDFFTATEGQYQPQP
# Sequence of Mitogen-activated protein kinase 14 (Q16539 whole entry): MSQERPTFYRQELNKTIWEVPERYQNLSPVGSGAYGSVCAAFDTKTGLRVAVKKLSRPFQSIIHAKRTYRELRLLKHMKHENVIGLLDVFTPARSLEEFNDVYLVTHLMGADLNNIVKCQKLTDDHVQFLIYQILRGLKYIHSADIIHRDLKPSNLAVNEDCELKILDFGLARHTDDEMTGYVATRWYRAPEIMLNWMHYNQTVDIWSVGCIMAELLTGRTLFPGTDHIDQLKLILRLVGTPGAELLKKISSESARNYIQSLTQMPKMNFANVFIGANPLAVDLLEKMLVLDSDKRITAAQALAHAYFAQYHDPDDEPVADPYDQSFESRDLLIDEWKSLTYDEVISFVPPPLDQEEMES
# Sequence of MAP kinase-activated protein kinase 2 (P49137 whole entry, looked up): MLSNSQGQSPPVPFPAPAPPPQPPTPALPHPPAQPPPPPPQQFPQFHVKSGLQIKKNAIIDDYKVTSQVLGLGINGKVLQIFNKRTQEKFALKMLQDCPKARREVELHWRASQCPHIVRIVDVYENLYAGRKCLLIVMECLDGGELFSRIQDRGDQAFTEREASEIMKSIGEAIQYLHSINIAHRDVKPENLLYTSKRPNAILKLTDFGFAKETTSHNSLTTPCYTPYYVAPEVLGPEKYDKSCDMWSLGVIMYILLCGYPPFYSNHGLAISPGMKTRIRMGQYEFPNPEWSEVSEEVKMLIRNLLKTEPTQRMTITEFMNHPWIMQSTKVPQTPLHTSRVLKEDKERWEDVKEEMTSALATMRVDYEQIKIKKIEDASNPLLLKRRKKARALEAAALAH
# Sequence of RAC-beta serine/threonine-protein kinase (Homo sapiens) (P31751 whole entry): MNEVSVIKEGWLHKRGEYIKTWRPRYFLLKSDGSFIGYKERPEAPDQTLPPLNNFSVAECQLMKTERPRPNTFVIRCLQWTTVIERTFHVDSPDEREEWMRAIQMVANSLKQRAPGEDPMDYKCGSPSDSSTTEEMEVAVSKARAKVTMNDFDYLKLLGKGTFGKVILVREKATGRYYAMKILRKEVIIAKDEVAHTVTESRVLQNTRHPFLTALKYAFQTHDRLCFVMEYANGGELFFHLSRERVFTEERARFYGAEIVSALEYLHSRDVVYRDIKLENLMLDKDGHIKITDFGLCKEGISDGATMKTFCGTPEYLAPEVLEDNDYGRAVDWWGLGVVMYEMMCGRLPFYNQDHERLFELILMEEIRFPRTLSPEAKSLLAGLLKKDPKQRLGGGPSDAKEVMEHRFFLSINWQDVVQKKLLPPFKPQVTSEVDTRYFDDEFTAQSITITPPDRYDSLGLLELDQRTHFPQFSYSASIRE
Structure (SMILES),inhibition [1] [%],inhibition [2] [%],inhibition [3] [%],inhibition [4] [%],inhibition [5] [%],inhibition [6] [%],inhibition [7] [%],inhibition [8] [%],inhibition [9] [%],inhibition [10] [%],inhibition [11] [%],inhibition [12] [%],inhibition [13] [%],inhibition [14] [%],inhibition [15] [%],inhibition [16] [%]
Cc1cc2c(c(N)nn2C)c(N2CC[C@H](O)C2)n1,1,2,5,-6,7,-2,2,4,-5,0,4,1,0,2,7,8
CC(=O)Nc1nn(C)c2cc(-c3ccc(N4CCN(C)CC4)cc3)[nH]c(=O)c12,15,3,8,-3,16,3,4,3,16,3,-1,10,15,5,4,13
CN1CCN(c2ccc(-c3cc4[nH]nc(N)c4c(=O)[nH]3)cc2)CC1,76,4,76,42,54,68,-2,98,26,7,6,74,51,55,9,15
COc1ccc(-c2cc3c(c(N)nn3C)c(=O)[nH]2)cc1,56,28,49,81,36,16,16,8,18,5,-8,46,33,51,9,36
CN1CCN(c2ccc(-c3cc4c(c(N)nn4C)c(=O)[nH]3)cc2)CC1,65,13,54,45,67,53,4,81,14,3,-1,65,52,45,8,34

# Continued, values first:
inhibition [1] [%],inhibition [2] [%],inhibition [3] [%],inhibition [4] [%],inhibition [5] [%],inhibition [6] [%],inhibition [7] [%],inhibition [8] [%],inhibition [9] [%],inhibition [10] [%],inhibition [11] [%],inhibition [12] [%],inhibition [13] [%],inhibition [14] [%],inhibition [15] [%],inhibition [16] [%],Structure (SMILES)
99,0,100,12,52,18,7,2,19,85,10,100,66,4,3,15,CN1CCN(c2ccc(-c3cc4nn(-c5ccccc5)c(N)c4c(=O)[nH]3)cc2)CC1
24,19,39,71,9,27,14,35,11,3,8,34,42,40,7,26,Nc1n[nH]c2cc(-c3cccnc3)[nH]c(=O)c12
2,4,3,18,7,27,0,57,6,-7,8,6,23,30,-3,-1,Cc1cc2[nH]nc(N)c2c(=O)[nH]1
9,21,8,31,11,5,18,1,5,85,3,8,9,6,7,15,CC(C)(C)c1cc2nn(-c3ccccc3)c(N)c2c(=O)[nH]1
11,5,12,23,17,7,6,2,-9,-4,-1,7,12,5,-3,-7,Nc1n[nH]c2c3c([nH]c(=O)c12)CCCC3
11,9,10,36,15,16,9,-1,-4,-1,0,12,10,26,5,8,Cc1cc2nc(N)nc(N)c2c(=O)[nH]1
53,6,45,55,11,33,6,86,46,1,11,48,84,-1,36,14,Cc1cc2[nH]nc(N)c2c(N2CCCCC2)n1
